RGS4 inh – inhibitors of human RGS4. HEK293 M3R/RGS4 inducible, Fluo-4 calcium flux; active compounds read high; triggered by carbachol at its EC20. AID 463165. 310,000 compounds, 0.45% hits. B-score at 10 µM;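 active means B-score, a plate-corrected calcium signal, over three deviations above library mean, with baseline fluorescence within five deviations of library mean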;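 further: RGS4 expression induced by doxycycline in cells with stable M3 receptor; B-score is computed from the integrated fluorescence ratio over baseline after carbachol; higher B-score means a larger calcium signal and so more RGS4 inhibition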
Target sequence (P49798 whole entry, looked up): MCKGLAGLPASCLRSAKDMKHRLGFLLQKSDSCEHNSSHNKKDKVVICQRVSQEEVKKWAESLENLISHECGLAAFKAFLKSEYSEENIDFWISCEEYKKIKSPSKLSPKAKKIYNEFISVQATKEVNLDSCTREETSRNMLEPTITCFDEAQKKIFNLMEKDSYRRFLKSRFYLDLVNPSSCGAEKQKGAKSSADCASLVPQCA
RGS4 pot – RGS4 potentiation or activation; HEK293 M3R/inducible RGS4, carbachol calcium flux Fluo4; active compounds read low; B-score at 10 µM; 310,000 compounds, 0.92% hits;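 active means B-score of the integrated calcium signal more than 4 SD below the library mean, with starting fluorescence not abnormally high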;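 further: negative B-score means reduced calcium response which marks RGS4 activation or potentiation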
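Assay system: Inducible-RGS4 HEK293 cells carrying M3 receptor | Schedule: Compound preincubation 20 min at room temperature before agonist | Signal: Kinetic calcium fluorescence imaging with Fluo4-AM dye, 2 µM | Read-out basis: B score from integrated fluorescence ratio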
MrgX1 PAM – human MrgX1 positive allosteric modulation, primary screen; Q96LB2; MrgX1-HEK293, Fluo-4 calcium flux, FDSS; active compounds read high; B-score at 10 µM; 310,000 compounds, 0.63% hits;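 active means plate-corrected calcium response at least 3 library SD above typical, normal starting fluorescence, not activating the receptor alone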;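 further: compound read alongside a low EC10 to EC30 dose of BAM8-22 agonist; peak minus trough fluorescence over baseline measured at the second addition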
Target sequence (Q96LB2 whole entry, looked up): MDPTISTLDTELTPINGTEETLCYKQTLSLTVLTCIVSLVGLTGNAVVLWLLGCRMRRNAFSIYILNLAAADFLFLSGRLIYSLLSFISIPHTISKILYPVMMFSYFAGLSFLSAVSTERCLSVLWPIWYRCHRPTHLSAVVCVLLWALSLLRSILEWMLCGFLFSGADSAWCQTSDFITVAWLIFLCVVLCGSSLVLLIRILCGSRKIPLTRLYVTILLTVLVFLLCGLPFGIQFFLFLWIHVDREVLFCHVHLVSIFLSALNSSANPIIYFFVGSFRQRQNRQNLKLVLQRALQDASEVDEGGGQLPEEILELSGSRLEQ
MrgX1 agonist – activates human MrgX1 receptor signaling. Q96LB2. MrgX1-HEK293 cells, Fluo-4 calcium fluorescence, agonist mode; active compounds read high. B-score at 10 µM. 310,000 compounds, 0.44% hits;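 active means calcium response B-score plate-corrected fluorescence ratio at least 3 library SD, with starting fluorescence B-score inside 5 SD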
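Material – MrgX1-expressing HEK293 cells · Input – 15,000 cells seeded per well · Dosing – compound as first of three additions · Times – overnight seeding, then 1 h dark dye loading · Measured by – kinetic Fluo-4 NW fluorescence of intracellular calcium · Read-out – B-scored fluorescence response ratio · Benchmarks – positive and negative control wells on each plate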
MrgX1 antagonist – blocks BAM8-22 activation of human MrgX1 receptor; B-score at 10 µM; Q96LB2; MRGX1-HEK293 calcium flux, Fluo-4, BAM8-22 antagonism; active compounds read low; 310,000 compounds, 1.3% hits;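 active means calcium-response B-score plate-corrected more than 3 library SD below zero, starting fluorescence within 5 deviations, no agonist response on first addition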;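 further: peak minus trough fluorescence over baseline after final BAM8-22 challenge near maximal dose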
Large screens that a line does not name were inactive. Rows were chosen to be rich in hits. Some 3.5% of all compounds tested hit in one or more screens of this group.

CNC(=O)c1cc2cc(OC)ccc2n1CCN(Cc1ccccc1)Cc1ccccc1	MrgX1 antagonist -7.8
O=C(CCN1CCCCC1)c1ccccc1	none
COc1cc(/C=C2/C(=N)N3N=C(CC(=O)N4CCOCC4)SC3=NC2=O)ccc1OCc1ccccc1F	MrgX1 PAM 16.9
CSCC[C@H](NC(=O)[C@@H]1Cc2ccccc2CN1)C(=O)NC(C)c1ccccc1 (some centres not stated)	none
COc1ccc2oc(=O)cc(-c3cc4cccc(OC)c4o3)c2c1	none
COc1ccc(OC)c(C(C)NC(=O)c2ccc(Br)cc2)c1 (configuration not stated)	none
O=C(Nc1cccc(Br)c1)c1ccc(CN2CCc3ccccc3C2)cc1	RGS4 pot -8.8, MrgX1 antagonist -6.1
Cc1ccc(Nc2ccc(NCc3ccccc3)nn2)cc1C	none
Cc1cc(NS(=O)(=O)c2ccc(NC(=O)/C=C/c3c(F)cccc3Cl)cc2)nc(C)n1	none
Cc1onc(-c2ccc(Cl)cc2Cl)c1-c1csc(COc2ccccc2)n1	RGS4 pot -7.31
O=C(c1ccc(COc2ccc(Cl)cc2Cl)o1)N1CCCC1	RGS4 pot -7.6
C=C(C)COc1ccc(-c2ncnc(C(F)(F)F)c2-c2ccc(OC)cc2)c(O)c1	RGS4 pot -7.08
COc1ccc(C(=O)/C=C/c2cc(OC)c(O)c(OC)c2)c(F)c1	MrgX1 agonist 30
CCN(C(=O)c1cccc(Br)c1)C1CCS(=O)(=O)C1 (configuration not stated)	none
CCC(C)(C)NC(=O)C(c1ccc(C)cc1)N(Cc1cccs1)C(=O)c1ccc2c(c1)OCCO2 (configuration not stated)	none
Cc1occc1-c1nnc(SCC(=O)N2CCOCC2)n1CCc1ccccc1	RGS4 pot -7.3
O=C(Cn1c(CO)nc2ccccc21)NC1CCCCCC1	MrgX1 antagonist -10
Cc1cccc(OCC(=O)OC(C)C(=O)Nc2ccc(Cl)cn2)c1 (configuration not stated)	none
CCN(CC)C(=O)CSc1nnc(-c2cc(OC)cc(OC)c2)o1	none
CC[n+]1c(/C=C/Nc2ccccc2)sc2ccccc21	none
COCCCn1c(SCC(=O)OC2CCCCC2)nnc1-c1cccs1	MrgX1 antagonist -5.8
COC(=O)c1ccccc1C(=O)c1cccc2ccccc12	none
Cc1nc(S/C(=C/c2ccc(-c3cc(Cl)ccc3C)o2)C(=O)O)n[nH]1	MrgX1 antagonist -4.98
CN1CCC(OC(=O)c2ccccc2Cl)CC1	RGS4 pot -7.2
CC(=O)Nc1cccc(NC(=O)CSc2ncc(C(=O)Nc3ccccc3)c(=O)n2C)c1	RGS4 inh 5.8
COC(=O)COc1ccc(S(=O)(=O)NCc2ccco2)cc1	none
COC(=O)c1ccc(CC(=O)c2nc3ccccc3s2)cc1	none
Cc1ccc(-c2csc(N/N=C/C=C/c3ccccc3)n2)cc1	MrgX1 antagonist -5.4
CCOC(=O)COc1ccc(/C=C2/C(=O)NN(c3ccc(F)cc3)C2=O)cc1OC	MrgX1 agonist 46
CC(=O)OC(C[N+]1(C)CCCCCC1)c1ccccc1 (configuration not stated)	RGS4 pot -7
CC(C)CCNC(=O)C1CCC(CNS(=O)(=O)c2cccc3nsnc23)CC1 (configuration not stated)	none
COc1ccc(/C=C2/C(=O)N(c3nc4ccccc4s3)N=C2CSc2ccc(Cl)cc2)cc1	none
Cc1ccccc1S(=O)(=O)Oc1ccc2ccc(O)cc2c1	RGS4 pot -8.9
Cc1oc2ccccc2c1CNC(=O)N(C)C	none
O=C(/C=C\Nc1ccc2c(c1)OCO2)c1ccc(Cl)s1	none
COc1ccc(CCn2c(=N)c(C(=O)NC3CCCC3)cc3c(=O)n4ccccc4nc32)cc1	none
COC(=O)CSc1nnc(C)c(=O)[nH]1	none
COC(=O)c1ccc(NC(=O)c2ccc3nsnc3c2)cc1	none
CCN1CCN(CCOCCOc2ccccc2-c2ccccc2)CC1	none
COc1cccc(/C=C/c2ccc3cccc(O)c3n2)c1OC	RGS4 pot -7.36
Nc1nc2ccccc2n1CCOc1ccc(Br)cc1	none
Cc1cc(C(=O)NNc2ccccc2F)no1	RGS4 pot -7.7
COc1cc2c(cc1OC)C(=S)NC(C)(C)C2	none
O=C1/C(=C/C=C/c2ccco2)SC(=S)N1c1ccc(O)cc1	MrgX1 PAM 16
N/C(=N\OC(=O)COc1ccc(Br)cc1)c1ccncc1	MrgX1 antagonist -6
O=C1CSC(c2cccc([N+](=O)[O-])c2)N1c1ccccc1 (configuration not stated)	RGS4 pot -7.5
O=C1/C(=C/c2ccc([N+](=O)[O-])cc2)CCc2ccccc21	none
COc1cc(C=O)ccc1OCCSc1ccc(Cl)cc1	MrgX1 antagonist -5.38
COc1cc([N+](=O)[O-])ccc1NC(=O)CN1CCN(C(=O)c2ccco2)CC1	MrgX1 antagonist -4.74
CS(=O)(=O)c1sc(C(=O)NC(=O)Nc2cccc(C(F)(F)F)c2)c2c1C=CCC2	none
C[N+]1(CC(=O)OCCCc2ccccc2)CCCCC1	none
COc1ccc(/C=C/C(=O)Nc2ccc(OC)cc2[N+](=O)[O-])cc1	none
CN(C)S(=O)(=O)c1cccc(NC(=O)CSc2cccc3cccnc23)c1	RGS4 pot -7.32
Cc1nc(N/N=C/c2ccccc2)nc(N(C)c2ccccc2)c1[N+](=O)[O-]	MrgX1 antagonist -7.61
CN1CCc2c(sc(NC(=O)c3ccc4ccccc4c3)c2C(N)=O)C1	MrgX1 agonist 37.5
C[N+]1(C)CCCC(OC(=O)C(O)(c2ccccc2)c2ccccc2)C1 (configuration not stated)	RGS4 pot -11
S=C(NCCc1ccccc1)NN=C1CCCCCC1	MrgX1 PAM 7.4
CC1CCCC(C)N1S(=O)(=O)c1ccc(S(=O)(=O)NCc2ccccc2)cc1 (configuration not stated)	none
O=C1CC(N2CCN(c3ccccc3)CC2)C(=O)N1c1cccc(Br)c1 (configuration not stated)	none
COc1ccc(Nc2nc3c(C)cccn3c(=O)c2C=NCc2ccccc2)cc1	none
O=C(c1ccco1)N1CCN(C(c2cccs2)c2nnnn2C2CCCCC2)CC1 (configuration not stated)	RGS4 pot -7.61
Cn1ccnc1C(OC(=O)c1ccccc1)C(F)(F)F (configuration not stated)	none
Cc1cccc(NC(=O)CCCCCN2C(=O)[C@@H]3Cc4ccccc4CN3C2=O)c1	none

Compound activity as filed in PubChem BioAssay.
